The source of these data is ChEMBL document CHEMBL3797163, “Tryptic Stability of Synthetic Bactenecin Derivatives Is Determined by the Side Chain Length of Cationic Residues and the Peptide Conformation” (J Med Chem, 2016).

In one series the test system is Escherichia coli. In words: Antimicrobial activity against Escherichia coli O157:H7 incubated overnight by microdilution method. In kind it is functional. The method, boiled down: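 Broth microdilution in Mueller-Hinton broth. Peptides were serially diluted twofold in water at 2× final concentration and mixed 1:1 with bacteria in 2× MHB, giving a final inoculum of 2-7 × 10^5 CFU/mL. Plates were incubated overnight at 37 °C. MIC was read as the lowest concentration with no visible growth.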
In general terms: In broth dilution the organism is exposed to a series of concentrations in liquid medium.

In another series the test system is Acinetobacter baumannii. Description: Antimicrobial activity against Acinetobacter baumannii ATCC 17978 incubated overnight by microdilution method. In kind it is functional. The method, boiled down:
(§1)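 Broth microdilution in Mueller-Hinton broth. Peptides were serially diluted 2-fold in water at twice the final concentration, then mixed 1:1 with bacteria in 2× MHB to a final 2˗7 × 10^5 CFU/mL. Plates were incubated overnight at 37 °C. MIC was taken as the lowest concentration showing no growth.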

A further series relates to Bacillus subtilis. Description: Antimicrobial activity against Bacillus subtilis C626 incubated overnight by microdilution method. The class given is functional. The method, boiled down: as §1
The next series deals with Staphylococcus aureus. In words: Antimicrobial activity against Staphylococcus aureus C622 incubated overnight by microdilution method. In kind it is functional. The method, boiled down: as §1
The nature of series [1]: Stability of compound assessed as bovine trypsin mediated degradation at 2 to 5 mM after 2 hrs by HPLC/MS analysis. In kind it is ADME, Bos taurus. Particulars: cattle, isolated protein, 5000 µM. The method, boiled down: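 Bovine pancreatic trypsin (salt-free) was freshly dissolved at 1 mg per 50 mL in 0.1 M NH4HCO3, pH 8.2, and added to peptide, which was diluted from 2˗5 mM stocks to a final 60 µM. Reactions were shaken at 37 °C and sampled at 2 h and 24 h. Aliquots were quenched with acetic acid/TFA and analysed by RP-HPLC (C18, 220 nm) and direct-injection ESI-MS. No-enzyme samples served as controls.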

Each structure is given as a SMILES string. ≈ marks a conversion by molar mass, not a printed value. Square brackets hold non-standard residues; d marks the D form. Peptide text beside a SMILES is read from it. hArg = N=C(N)NCCCC[C@H](N)C(=O)O; Orn = NCCC[C@H](N)C(=O)O

As for `CC[C@H](C)[C@H](NC(=O)[C@H](Cc1c[nH]c2ccccc12)NC(=O)[C@H](CCCN)NC(=O)[C@H](Cc1c[nH]c2ccccc12)NC(=O)[C@H](Cc1c[nH]c2ccccc12)NC(=O)[C@H](CCCCNC(=N)N)NC(=O)[C@@H](N)CCCN)C(=O)N[C@@H](CCCCNC(=N)N)C(=O)N[C@@H](Cc1c[nH]c2ccccc12)C(N)=O` (H-[Orn][hArg]WW[Orn]WI[hArg]W-NH2), the MIC (in general, the least concentration at which growth counts as inhibited) against Escherichia coli turned out to be 1.25 µM (≈ 1.8 µg/mL); with Acinetobacter baumannii it was 5 µM (≈ 7.22 µg/mL); with Bacillus subtilis, 20 µM (≈ 28.9 µg/mL); in the series with Staphylococcus aureus, 5 µM (≈ 7.22 µg/mL). Moreover, the Stability entry in series [1] was “Unstable”.

As to `CC[C@H](C)[C@H](NC(=O)[C@H](Cc1c[nH]c2ccccc12)NC(=O)[C@H](CCCCNC(=N)N)NC(=O)[C@H](Cc1c[nH]c2ccccc12)NC(=O)[C@H](Cc1c[nH]c2ccccc12)NC(=O)[C@H](CCCCNC(=N)N)NC(=O)[C@@H](N)CCCCNC(=N)N)C(=O)N[C@@H](CCCCNC(=N)N)C(=O)N[C@@H](Cc1c[nH]c2ccccc12)C(N)=O` (H-[hArg][hArg]WW[hArg]WI[hArg]W-NH2), the MIC in the series on Escherichia coli came to 2.5 µM (≈ 3.89 µg/mL); in the series on Acinetobacter baumannii, 5 µM (≈ 7.78 µg/mL); with Bacillus subtilis, 5 µM (≈ 7.78 µg/mL); in the series with Staphylococcus aureus it was 2.5 µM (≈ 3.89 µg/mL). Besides, in series [1], the Stability entry was “Unstable”.
